We go through 22 compounds from ChEMBL document CHEMBL1255389, “Exploiting the drug-activating properties of a novel trypanosomal nitroreductase” (Antimicrob Agents Chemother, 2010).

Broadly, the IC50 is the concentration at which inhibition is half-maximal. The Vmax is the rate approached at saturating substrate. Usually kcat/Km stands for the second-order rate constant that governs catalysis at low substrate concentration. Broadly, the Km is the substrate concentration at which the rate is half of its maximum.

In data set [1] the test system is Trypanosoma brucei. The data set can be described thus: Antiparasitic activity against Trypanosoma brucei BSF after 3 days by Alamar blue assay. Format: functional, organism-based. The conditions noted are these: 72 h. The gist of the method: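 BSF trypomastigotes (MITat 427, clone 221a) were seeded at 1 × 10^3 ml−1 in modified Iscove's medium with tetracycline-free FCS, across a range of compound concentrations. Plates ran 3 days at 37°C, then Alamar blue was added for 16 h. Fluorescence was read at ex 530/em 585 nm and IC50 determined.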
On the technique in general: Resazurin is reduced to fluorescent resorufin, in cell work by metabolically active cells.

A short description of data set [2]: Therapeutic index, ratio of IC50 against human THP1 cells to IC50 against Trypanosoma brucei. The conditions noted are these: read-out: Ratio IC50. In kind it is cell-based, THP-1. The gist of the method: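 Index was calculated as THP-1 IC50 divided by T. brucei BSF IC50. THP-1 IC50 came from 6-day Alamar blue assays, and parasite IC50 from 3-day Alamar blue assays, both at 37°C.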

Data set [3] deals with THP-1. Put plainly: Cytotoxicity against human THP1 cells after 6 days by Alamar blue assay. In kind it is cell-based. The note with it: THP-1, 144 h. In outline: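 THP-1 cells were grown in RPMI 1640 with 10% tetracycline-free FCS and 20 mM HEPES. They were seeded at 1 × 10^4 ml−1 across a range of compound concentrations and incubated 6 days at 37°C, 5% CO2.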
Data set [4] concerns Trypanosoma brucei. The note with it: 100 uM.
For data set [5], the system named is Trypanosoma brucei.
Data set [6] deals with Trypanosoma brucei. The source holds these as a separate data set.
Data set [7] relates to Trypanosoma brucei. Put plainly: Antiparasitic activity against Trypanosoma brucei BSF overexpressing NTR gene after 3 days by Alamar blue assay. Format: functional, organism-based. The conditions noted are these: 72 h. The gist of the method: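 Parasite lines were heterozygous NTR+/− (kept on 2 μg ml−1 puromycin) or TbNTR-overexpressing (kept on 2.5 μg ml−1 hygromycin plus 1 μg ml−1 phleomycin). Tetracycline at 1 μg ml−1 was added for induction where appropriate. Cells were seeded at 1 × 10^3 ml−1 and grown 3 days at 37°C, followed by Alamar blue for 16 h. Fluorescence IC50s were compared with control cells.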

Consider `CC1CS(=O)(=O)CCN1/N=C/c1ccc([N+](=O)[O-])o1` (configuration not stated) [NIFURTIMOX], for which the IC50 in data set [1] turned out to be 1.8 µM; in data set [3] it was 64.8 µM. Further, the selectivity ratio in data set [2] is 36. Besides, in data set [4], the Vmax came to 423 nmol/min. For the same compound, the kcat/Km in data set [5] is 3.4 M⁻¹ s⁻¹. In addition, the Km in data set [6] was determined as 53.1 µM.

In turn, `Nc1nc(N)nc(Nc2ccc([As]3SCC(CO)S3)cc2)n1` (configuration not stated) [MELARSOPROL] returned an IC50 in data set [7] of 4 µM.

For the compound `O=[N+]([O-])c1ccc([C@@H]2CCO[P@](=O)(N(CCCl)CCCl)N2)cc1`, the values for the IC50 in data set [1] and in data set [3] were 1.8 µM and 64.8 µM, respectively. In data set [2], the selectivity ratio was determined as 36.

On to `O=[N+]([O-])c1ccc([C@@H]2CCO[P@@](=O)(N(CCCl)CCCl)N2)cc1`, for which the figures for the IC50 in data set [1] and in data set [3] were 1.8 µM and 64.8 µM, respectively. Moreover, the selectivity ratio in data set [2] was 36.

As for `NP(=O)(OCc1ccccc1[N+](=O)[O-])N(CCCl)CCCl` (configuration not stated), the IC50 in data set [1] is 1.8 µM; in data set [3], 64.8 µM. For the same compound, the selectivity ratio in data set [2] came out at 36.

As for `NP(=O)(OCc1cccc([N+](=O)[O-])c1)N(CCCl)CCCl` (configuration not stated), the IC50 came to 1.8 µM in data set [1] and 64.8 µM in data set [3]. In addition, the selectivity ratio in data set [2] stood at 36.

Turning to `COc1cc([N+](=O)[O-])ccc1COP(N)(=O)N(CCCl)CCCl` (configuration not stated), the IC50 in data set [1] was found to be 1.2 µM; in data set [3], 33.5 µM. In addition, the selectivity ratio in data set [2] worked out at 28.

`NP(=O)(OCc1c(F)cc([N+](=O)[O-])cc1F)N(CCCl)CCCl` (configuration not stated): the values for the IC50 in data set [1] and in data set [3] were 0.007 µM and 6.9 µM, respectively.

Take `CC(OP(N)(=O)N(CCCl)CCCl)c1ccc([N+](=O)[O-])cc1` (configuration not stated): the IC50 in data set [1] is 1.8 µM; in data set [3], 64.8 µM. In data set [2], the selectivity ratio was 36.

In the case of `NP(=O)(OCc1ccc([N+](=O)[O-])c(F)c1)N(CCCl)CCCl` (configuration not stated), the IC50 in data set [1] worked out at 3.2 µM; in data set [3], 17.6 µM. The selectivity ratio in data set [2] amounted to 6.

`O=[N+]([O-])c1ccc([C@@H]2CCN[P@@](=O)(N(CCCl)CCCl)O2)cc1`: the IC50 was 1.8 µM in data set [1] and 64.8 µM in data set [3]. Besides, the selectivity ratio in data set [2] was found to be 36.

In the case of `CC(C)(C(=O)N[C@@H]1CCN[P@@](=O)(N(CCCl)CCCl)O1)c1ccccc1[N+](=O)[O-]`, the IC50 amounted to 1.8 µM in data set [1] and 64.8 µM in data set [3]. Further, the selectivity ratio in data set [2] turned out to be 36.

As to `O=[N+]([O-])c1ccc([C@@H]2CCN[P@](=O)(N(CCCl)CCCl)N2)cc1`, the IC50 is 1.8 µM in data set [1] and 64.8 µM in data set [3]. Besides, in data set [2], the selectivity ratio stood at 36.

For `NP(=O)(OCc1ccc([N+](=O)[O-])cc1Cl)N(CCCl)CCCl` (configuration not stated), the IC50 in data set [1] came out at 0.008 µM; in data set [3], 10 µM.

For the compound `Cc1cc(COP(N)(=O)N(CCCl)CCCl)ccc1[N+](=O)[O-]` (configuration not stated), the IC50 in data set [1] came to 1.8 µM; in data set [3], 64.8 µM. Further, the selectivity ratio in data set [2] was found to be 36.

On to `NP(=O)(OCc1ccc([N+](=O)[O-])cc1F)N(CCCl)CCCl` (configuration not stated), for which the IC50 came to 0.268 µM in data set [1] and 20.3 µM in data set [3].

Consider `O=[N+]([O-])c1ccc([C@@H]2CCN[P@](=O)(N(CCCl)CCCl)O2)cc1`, for which the figures for the IC50 in data set [1] and in data set [3] were 1.8 µM and 64.8 µM, respectively. For the same compound, the selectivity ratio in data set [2] amounted to 36.

`COc1cc(COP(N)(=O)N(CCCl)CCCl)ccc1[N+](=O)[O-]` (configuration not stated): the IC50 in data set [1] turned out to be 1.8 µM; in data set [3], 64.8 µM. Further, the selectivity ratio in data set [2] is 36.

`CC(C)(C(=O)N[C@@H]1CCN[P@](=O)(N(CCCl)CCCl)O1)c1ccccc1[N+](=O)[O-]`: the IC50 in data set [1] turned out to be 1.8 µM; in data set [3], 64.8 µM. For the same compound, in data set [2], the selectivity ratio was 36.

With `NP(=O)(OCc1ccc([N+](=O)[O-])cc1)N(CCCl)CCCl` (configuration not stated), the values for the IC50 in data set [1] and in data set [3] were 3.4 µM and 66 µM, respectively.

Regarding `NP(=O)(OCc1ccc([N+](=O)[O-])cc1C(F)(F)F)N(CCCl)CCCl` (configuration not stated), the concentration for half-maximal inhibition (IC50) in data set [1] was 0.149 µM; in data set [3], 19 µM.

As for `O=[N+]([O-])c1ccc([C@@H]2CCN[P@@](=O)(N(CCCl)CCCl)N2)cc1`, the IC50 stood at 1.8 µM in data set [1] and 64.8 µM in data set [3]. For the same compound, the selectivity ratio in data set [2] was determined as 36.
